Data from ChEMBL document CHEMBL1126796, “2-(Alkylamino)nicotinic acid and analogs. Potent angiotensin II antagonists” (J Med Chem, 1993).
Each block holds one molecule with its values, some of them ahead of it. Active and inactive are the calls of the source. The rule behind the calls is not given here.

What was measured:
[1] = tested on: Rattus norvegicus; assay: % decrease in blood pressure after 24 hours at a dose of 10 mg/kg in male rats by using Furosemide-treated spontaneous hypertensive model; assay type: functional
In short: (§1)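 Male SHR, 20-24 weeks old, pretreated with furosemide 10 mg/kg sc at 22 and 4 h before the experiment; compound dosed orally. Arterial pressure was recorded from an indwelling femoral artery catheter with on-line blood pressure and heart rate analysis. Read-out is % fall in blood pressure at 4 h and at 24 h, ±SEM, with number of rats.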

[2] = tested on: Rattus norvegicus; assay: % decrease in blood pressure after 4 hours at a dose of 10 mg/kg in male rats by using Furosemide-treated spontaneous hypertensive model; assay type: functional; in short: as §1
[3] = tested on: Rattus norvegicus; assay: % decrease in blood pressure after 4 hours at a dose of 10 mg/kg in male rats by using Renal artery hypertensive model; assay type: functional
In short: (§2)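 Male Sprague-Dawley rats (300-350 g) were made hypertensive by renal artery ligation and used on day 6 or 7 after ligation. Arterial pressure was measured from an indwelling femoral artery catheter, with blood pressure and heart rate recorded on line. Read-out is % decrease in blood pressure at 4 h, ±SEM, with number of rats.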

[4] = tested on: Rattus norvegicus; assay: % decrease in blood pressure after 4 hours in male rats at a dose of 3 mg/kg by using Renal artery hypertensive model; IA means inactive; assay type: functional, organism-based; set-up: dose 3 mg/kg; in short: as §2
[5] = target: T1, Type-1 angiotensin II receptor A (Rattus norvegicus, UniProt P25095); assay: Binding affinity against angiotensin II receptor from rat liver
T1 sequence (P25095 whole entry): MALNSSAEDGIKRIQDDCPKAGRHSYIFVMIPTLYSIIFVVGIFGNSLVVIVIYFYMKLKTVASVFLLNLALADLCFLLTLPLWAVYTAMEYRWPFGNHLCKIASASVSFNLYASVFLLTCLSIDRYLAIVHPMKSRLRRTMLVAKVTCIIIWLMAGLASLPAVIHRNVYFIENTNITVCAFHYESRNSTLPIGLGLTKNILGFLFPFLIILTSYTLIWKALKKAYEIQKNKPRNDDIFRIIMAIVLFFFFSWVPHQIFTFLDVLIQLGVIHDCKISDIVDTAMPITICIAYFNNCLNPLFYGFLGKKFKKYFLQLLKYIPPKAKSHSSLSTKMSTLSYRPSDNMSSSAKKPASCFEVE
In short: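 Rat liver membranes were incubated with [125I]-saralasin to measure angiotensin II type 1 receptor binding. Nonspecific binding was defined with 1 µM angiotensin.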

[6] = tested on: Rattus norvegicus; assay: % decrease in blood pressure after 4 hours in male rats at a dose of 3 mg/kg administered iv by using Renal artery hypertensive model; IA means inactive; assay type: functional, organism-based; set-up: dose 3 mg/kg; in short: as §2
[7] = tested on: Rattus norvegicus; assay: % decrease in blood pressure after 4 hours at a dose of 3 mg/kg administered iv in male rats by using Renal artery hypertensive model; IA means inactive; assay type: functional, organism-based; set-up: dose 3 mg/kg; in short: as §2
[8] = tested on: Rattus norvegicus; assay: % decrease in blood pressure after 4 hours at a dose of 0.3 mg/kg in male rats by using Renal artery hypertensive model; assay type: functional; in short: as §2
[9] = tested on: Rattus norvegicus; assay: % decrease in blood pressure after 4 hours in male rats at a dose of 10 mg/kg by using Renal artery hypertensive model; assay type: functional; in short: as §2
[10] = tested on: Rattus norvegicus; assay: % decrease in blood pressure after 4 hours at a dose of 30 mg/kg in male rats by using Renal artery hypertensive model; assay type: functional; in short: as §2
[11] = tested on: Rattus norvegicus; assay: % decrease in blood pressure after 24 hours at a dose of 1 mg/kg in male rats by using Furosemide-treated spontaneous hypertensive model; assay type: functional; in short: as §1
[12] = tested on: Rattus norvegicus; assay: % decrease in blood pressure after 4 hours at a dose of 1 mg/kg in male rats by using Furosemide-treated spontaneous hypertensive model; assay type: functional; in short: as §1
[13] = tested on: Rattus norvegicus; assay: % decrease in blood pressure after 24 hours at a dose of 0.1 mg/kg in male rats by using Furosemide-treated spontaneous hypertensive model; assay type: functional; in short: as §1
[14] = tested on: Rattus norvegicus; assay: % decrease in blood pressure after 24 hours at a dose of 0.3 mg/kg in male rats by using Furosemide-treated spontaneous hypertensive model; assay type: functional; in short: as §1
[15] = tested on: Rattus norvegicus; assay: % decrease in blood pressure after 4 hours at a dose of 0.1 mg/kg in male rats by using Furosemide-treated spontaneous hypertensive model; assay type: functional; in short: as §1
[16] = tested on: Rattus norvegicus; assay: % decrease in blood pressure after 4 hours at a dose of 0.3 mg/kg in male rats by using Furosemide-treated spontaneous hypertensive model; assay type: functional; in short: as §1
[17] = tested on: Rattus norvegicus; assay: % decrease in blood pressure after 4 hours in male rats at a dose of 0.1 mg/kg by using Renal artery hypertensive model; assay type: functional; in short: as §2
[18] = Area under curve after oral dose of 3.87 mg/kg; assay type: ADME, organism-based; set-up: dose 3.87 mg/kg, route oral; details: in vivo
In short: (§3)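 Male Sprague-Dawley-derived rats were dosed with compound in normal saline (1 mL/kg), by gavage or as a slow IV bolus into the jugular vein. Heparinized tail-vein blood was taken at 0.25-24 h, extracted liquid-liquid and assayed by reverse-phase HPLC. Cmax is the observed peak concentration and AUC is mean (SEM). F compares oral with IV AUC, corrected for dose and assuming dose proportionality.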

[19] = Cmax value after oral dose of 3.87 mg/kg; assay type: ADME, organism-based; set-up: dose 3.87 mg/kg, route oral; details: in vivo; in short: as §3
[20] = Volume of distribution of central compartment (= dose+ plasma concentration at time zero) after intravenous dose of 3.87 mg/kg; assay type: ADME, organism-based; set-up: dose 3.87 mg/kg, route intravenous; details: read-out: VI
In short: (§4)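 Jugular-vein slow iv bolus (normal saline, 1 mL/kg) in male Sprague-Dawley-derived rats. Plasma was sampled via the tail vein at 0.1–24 h and measured by reverse-phase HPLC after liquid-liquid extraction. Central volume was taken as dose divided by plasma concentration at time zero. Terminal-phase volume was derived from clearance and the plasma elimination rate constant.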

[21] = Volume of distribution of the terminal phase (= CLp+ plasma elimination rate constant) after intravenous dose of 3.87 mg/kg; assay type: ADME, organism-based; set-up: dose 3.87 mg/kg, route intravenous; details: read-out: Vbeta; in short: as §4
[22] = Plasma clearance after intravenous dose of 3.87 mg/kg; assay type: ADME, organism-based; set-up: dose 3.87 mg/kg, route intravenous; details: read-out: Clp
In short: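 Male Sprague-Dawley-derived rats received a slow iv bolus into the jugular vein of the compound in normal saline (1 mL/kg). Tail-vein heparinized blood was drawn from 0.1 to 24 h and assayed by reverse-phase HPLC after liquid-liquid extraction. Total plasma clearance was calculated as dose divided by AUC and reported as mean (SEM).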

[23] = Apparent bioavailability after oral dose of 3.87 mg/kg; assay type: ADME, organism-based; details: eutheria, in vivo; in short: as §3
[24] = Tmax value after oral dose of 3.87 mg/kg; assay type: ADME, organism-based; set-up: dose 3.87 mg/kg, route oral; details: in vivo
In short: (§5)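 Male Sprague-Dawley-derived rats. Compound was given in normal saline at 1 mL/kg, either as a slow iv bolus into the jugular vein or orally by gavage. Plasma underwent liquid-liquid extraction and reverse-phase HPLC. Terminal elimination half-life and time of observed peak concentration were taken from the profiles.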

[25] = Half-life period of compound after intravenous dose of 3.87 mg/kg; assay type: ADME, organism-based; set-up: dose 3.87 mg/kg, route intravenous; details: in vivo; in short: as §5
[26] = Half-life period after oral dose of 3.87 mg/kg; assay type: ADME, organism-based; set-up: dose 3.87 mg/kg, route oral; details: in vivo; in short: as §5
[27] = tested on: Rattus norvegicus; assay: % decrease in blood pressure after 4 hours at a dose of 3 mg/kg in male rats by using Renal artery hypertensive model; assay type: functional; in short: as §2
[28] = tested on: Rattus norvegicus; assay: % decrease in blood pressure after 4 hours in male rats at a dose of 0.03 mg/kg by using Renal artery hypertensive model; assay type: functional; in short: as §2
[29] = tested on: Rattus norvegicus; assay: % decrease in blood pressure after 4 hours in male rats at a dose of 0.3 mg/kg by using Renal artery hypertensive model; assay type: functional; in short: as §2

Compound: CCCCc1nc(Cl)c(CO)n1Cc1ccc(-c2ccccc2-c2nnn[nH]2)cc1 [LOSARTAN]
Decrease in blood pressure [1]: 34% | Decrease in blood pressure [2]: 21% | Decrease in blood pressure [3]: 27% | Decrease in blood pressure [4]: inactive

Ki [5]: 68.1 nM
Compound: CCc1ncc(C(=O)O)c(NCc2ccc(-c3ccccc3-c3nn[nH]n3)cc2)n1.Cl
Decrease in blood pressure [6]: inactive | Decrease in blood pressure [7]: inactive

Compound: CCCN(Cc1ccc(-c2ccccc2-c2nn[nH]n2)cc1)c1ncccc1C=O
Decrease in blood pressure [8]: 15%

Ki [5]: 20.6 nM
Compound: CCOC(=O)c1cnc(CC)nc1NCc1ccc(-c2ccccc2-c2nn[nH]n2)cc1
Decrease in blood pressure [9]: 14% | Decrease in blood pressure [10]: 32%

Compound: CCCN(Cc1ccc(-c2ccccc2-c2nn[nH]n2)cc1)c1nccc(C)c1C(=O)O
Decrease in blood pressure [11]: 15% | Decrease in blood pressure [12]: 10%

Ki [5]: 15.3 nM
Compound: CCCCN(Cc1ccc(-c2ccccc2-c2nn[nH]n2)cc1)c1nc(C)ncc1C(=O)O.Cl
Decrease in blood pressure [10]: 11%

Compound: CCCCN(Cc1ccc(-c2ccccc2-c2nn[nH]n2)cc1)c1ncccc1C(=O)O
Decrease in blood pressure [13]: 22% | Decrease in blood pressure [14]: 40% | Decrease in blood pressure [15]: 5% | Decrease in blood pressure [16]: 14% | Decrease in blood pressure [8]: 45% | Decrease in blood pressure [17]: 16%

Compound: C=CCN(Cc1ccc(-c2ccccc2-c2nn[nH]n2)cc1)c1ncccc1C(=O)O
Decrease in blood pressure [11]: 31% | Decrease in blood pressure [12]: 13%

AUC [18]: 11.14 µg/h/mL | Cmax [19]: 1590 ng/mL | Vd [20]: 0.41 L/kg | Vd [21]: 1.78 L/kg | clearance [22]: 1.47 mL/min | bioavailability [23]: 66.7% | Tmax [24]: 2 h | half-life [25]: 270 min | half-life [26]: 234 min | Ki [5]: 0.45 nM
Compound: CCc1nc2c(C)cc(C)nc2n1Cc1ccc(-c2ccccc2-c2nnn[nH]2)cc1 [L-158809]
Decrease in blood pressure [27]: 32% | Decrease in blood pressure [11]: 30% | Decrease in blood pressure [12]: 32% | Decrease in blood pressure [28]: 8% | Decrease in blood pressure [17]: 15% | Decrease in blood pressure [29]: 25%

Compound: CCCN(Cc1ccc(-c2ccccc2-c2nn[nH]n2)cc1)c1ncc(F)cc1C(=O)O
Decrease in blood pressure [11]: 22% | Decrease in blood pressure [12]: 6%
